Activity calls are given as the source filed them. The rule behind the calls is not given here. Bounds are passed on as bounds.

Experimental findings from ChEMBL document CHEMBL4665779, “Novel 2-Substituted 3-Hydroxy-1,6-dimethylpyridin-4(1H)-ones as Dual-Acting Biofilm Inhibitors of Pseudomonas aeruginosa” (J Med Chem, 2020) are described below.

Data set [1] in a line: Growth inhibition of Pseudomonas aeruginosa PAO1 at 512 uM by CLSI-based broth microdilution method. A digest of the protocol: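 Broth microdilution following CLSI standards: two-fold serial dilutions were made in Mueller-Hinton broth and inoculated with P. aeruginosa to a final OD600 of 0.05. The top final concentration is printed as […].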
The subject of another data set is Pseudomonas aeruginosa. Nature of the data set: Antibiofilm activity against Pseudomonas aeruginosa PAO1 assessed as inhibition of biofilm formation after 18 hrs by crystal violet staining based assay. The note with it: PAO1, 18 h. It counts as functional, organism-based.
Another data set has as its system Vero. In words: Cytotoxicity against African green monkey Vero cells assessed as reduction in cell viability at 1.25 to 100 uM after 16 hrs by MTT assay. The class given is cell-based. The note with it: chlorocebus sabaeus, dose 1.25-100 µM. A digest of the protocol:
(§1)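 MTT assay on Vero or LO2 cells seeded at 5000–15000 cells/well for 16 h, then washed with PBS. Compound (0–100 μM) added in DMEM for 16 h at 37 °C, 5% CO2. MTT added for 3 h, formazan dissolved in DMSO with shaking, OD570 read. Triplicate, mean ± SD.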

In data set [2] the test system is Pseudomonas aeruginosa PAO1. In words: Induction of iron chelation in Pseudomonas aeruginosa PAO1 assessed as increase in intracellular pyoverdin level at 1.25 to 20 uM in presence of 10 uM FeCl3 by fluorescence microplate reader assay. The class given is cell-based. The following applies: dose microM 1.25-20.
Data set [3] deals with Pseudomonas aeruginosa PAO1. In words: Induction of iron chelation in Pseudomonas aeruginosa PAO1 assessed as increase in intracellular pyochelin level at 1.25 to 20 uM in presence of 10 uM FeCl3 by fluorescence microplate reader assay. The following applies: dose microM 1.25-20. The class given is cell-based.
The test system of a further data set is L02. In words: Cytotoxicity against human L02 cells assessed as reduction in cell viability at 1.25 to 100 uM after 16 hrs by MTT assay. It counts as cell-based. The note with it: l02, 16 h, dose 1.25-100 µM. A digest of the protocol:
as §1

The nature of data set [4]: Metal chelating activity assessed as negative logarithm of total free ferric ion concentration in a solution at 60 uM measured after 48 hrs in presence of CP645 probe and Fe-NTA by fluorescence spectrophotometry analysis.
In data set [5] the test system is Pseudomonas aeruginosa PAO1. Nature of the data set: Induction of iron chelation in Pseudomonas aeruginosa PAO1 assessed as increase in iron deficiency by measuring change in total ferric ion concentration at 20 uM by inductively coupled plasma mass spectrometry (reference value: 1.91 +/- 0.8 uM).

For `COc1ccccc1C(=O)NCc1c(O)c(=O)cc(C)n1C`, the “growth inhibition (GI)” value in data set [1] is “Non-Toxic”. Moreover, the IC50 in the data set on Pseudomonas aeruginosa is 69.7 µM.

Consider `CCCCCC(=O)NCc1c(O)c(=O)cc(C)n1C`, for which, in data set [1], the “growth inhibition (GI)” value is recorded as “Non-Toxic”. The IC50 in the data set with Pseudomonas aeruginosa was 57.9 µM.

With `Cc1cc(=O)c(O)c(CNC(=O)Cc2ccc(Cl)cc2)n1C`, the “growth inhibition (GI)” value in data set [1] is recorded as “Non-Toxic”. The concentration for half-maximal inhibition (IC50) in the data set with Pseudomonas aeruginosa is more than 100 µM.

Regarding `Cc1cc(=O)c(O)c(CNS(=O)(=O)c2ccc(F)cc2)n1C`, the “growth inhibition (GI)” value in data set [1] was “Non-Toxic”. The IC50 in the data set on Pseudomonas aeruginosa was more than 100 µM.

Take `COc1ccc(C(=O)NCc2c(O)c(=O)cc(C)n2C)cc1`: the “growth inhibition (GI)” value in data set [1] is recorded as “Non-Toxic”. Also, the half-inhibitory concentration (IC50) in the data set with Pseudomonas aeruginosa turned out to be 38.4 µM.

With `COc1ccc(CCC(=O)NCc2c(O)c(=O)cc(C)n2C)cc1`, the “growth inhibition (GI)” value in data set [1] is “Non-Toxic”. Further, in the data set with Pseudomonas aeruginosa, the IC50 came to 59.1 µM.

As to `CCCCCCCCCC(=O)CC(=O)NCc1c(O)c(=O)cc(C)n1C`, the “growth inhibition (GI)” value in data set [1] is recorded as “Non-Toxic”. The IC50 in the data set with Pseudomonas aeruginosa is more than 100 µM.

For `Cc1cc(=O)c(O)c(CNC(=O)C2CCCC2)n1C`, the “growth inhibition (GI)” value in data set [1] is “Non-Toxic”. Moreover, the IC50 in the data set with Pseudomonas aeruginosa turned out to be 65.1 µM.

As for `CCCCCNCc1c(O)c(=O)cc(C)n1C`, the “growth inhibition (GI)” value in data set [1] is recorded as “Non-Toxic”. Besides, in the data set on Pseudomonas aeruginosa, the IC50 is more than 100 µM.

Take `Cc1cc(=O)c(O)c(CNC(=O)Cc2ccc(F)cc2)n1C`: the “growth inhibition (GI)” value in data set [1] is given as “Non-Toxic”. In addition, the IC50 in the data set with Pseudomonas aeruginosa amounted to 55 µM.

In the case of `Cc1cc(=O)c(O)c(CNC(=O)C2CCCO2)n1C` (centres undefined), the “growth inhibition (GI)” value in data set [1] is recorded as “Non-Toxic”. Also, the half-inhibitory concentration (IC50) in the data set on Pseudomonas aeruginosa is 26.5 µM.

With `Cc1cc(=O)c(O)c(CNC(=O)C2CCCCC2)n1C`, in data set [1], the “growth inhibition (GI)” value is “Non-Toxic”. In the data set on Pseudomonas aeruginosa, the half-maximal inhibitory concentration (IC50) is 63.4 µM.

As to `Cc1cc(=O)c(O)c(CNC2CCN(C)CC2)n1C`, in data set [1], the “growth inhibition (GI)” value is “Non-Toxic”. In addition, the IC50 in the data set on Pseudomonas aeruginosa is 35 µM.

Consider `COc1cccc(C(=O)NCc2c(O)c(=O)cc(C)n2C)c1`, for which, in data set [1], the “growth inhibition (GI)” value is “Non-Toxic”. In the data set with Pseudomonas aeruginosa, the concentration for half-maximal inhibition (IC50) was more than 100 µM.

For `COc1ccc(CCCC(=O)NCc2c(O)c(=O)cc(C)n2C)cc1`, the “growth inhibition (GI)” value in data set [1] was “Non-Toxic”. Besides, in the data set on Pseudomonas aeruginosa, the IC50 is more than 100 µM.

With `Cc1cc(=O)c(O)c(CNC(=O)c2ccc(F)cc2)n1C`, the “growth inhibition (GI)” value in data set [1] is given as “Non-Toxic”. In addition, the half-maximal inhibitory concentration (IC50) in the data set with Pseudomonas aeruginosa is more than 100 µM.

As for `Cc1cc(=O)c(O)c(CNC2CCCC2)n1C`, the “growth inhibition (GI)” value in data set [1] is “Non-Toxic”. Also, the IC50 with Pseudomonas aeruginosa was 14.9 µM.

As for `Cc1cc(=O)c(O)c(CNC(=O)Cc2ccccc2)n1C`, the “growth inhibition (GI)” value in data set [1] was “Non-Toxic”. The concentration for half-maximal inhibition (IC50) with Pseudomonas aeruginosa came to 28.1 µM.

On to `Cc1cc(=O)c(O)c(CNC(=O)c2ccnc(C(F)(F)F)c2)n1C`, for which the “growth inhibition (GI)” value in data set [1] is given as “Non-Toxic”. Besides, the 50% inhibitory concentration (IC50) in the data set with Pseudomonas aeruginosa was more than 100 µM.

Take `Cc1cc(=O)c(O)c(CNC(=O)CC2CCCCC2)n1C`: the “growth inhibition (GI)” value in data set [1] is “Non-Toxic”. In the data set on Pseudomonas aeruginosa, the half-inhibitory concentration (IC50) came out at 46.8 µM.

Regarding `COc1cccc(NCc2c(O)c(=O)cc(C)n2C)c1`, in data set [1], the “growth inhibition (GI)” value is on record as “Non-Toxic”. In addition, the half-maximal inhibitory concentration (IC50) with Pseudomonas aeruginosa was more than 100 µM.

On to `Cc1cc(=O)c(O)c(CNS(=O)(=O)c2ccc(-c3ccccc3)cc2)n1C`, for which the “growth inhibition (GI)” value in data set [1] is listed as “Non-Toxic”. For the same molecule, the IC50 in the data set with Pseudomonas aeruginosa was more than 100 µM.

Consider `Cc1cc(=O)c(O)c(CNC(=O)c2ccc(C(F)(F)F)cc2)n1C`, for which the “growth inhibition (GI)” value in data set [1] is listed as “Non-Toxic”. Moreover, the 50% inhibitory concentration (IC50) in the data set on Pseudomonas aeruginosa was determined as 61.1 µM.

In the case of `Cc1cc(=O)c(O)c(CNS(=O)(=O)c2cccc3c2NCCC3)n1C`, the “growth inhibition (GI)” value in data set [1] was “Non-Toxic”. The IC50 in the data set on Pseudomonas aeruginosa is 35.3 µM.

Regarding `CCCCNCc1c(O)c(=O)cc(C)n1C`, in data set [1], the “growth inhibition (GI)” value was “Non-Toxic”. Moreover, in the data set on Pseudomonas aeruginosa, the 50% inhibitory concentration (IC50) worked out at 52.5 µM.

Take `Cc1c(O)c(=O)ccn1C` [DEFERIPRONE]: the Activity result in the data set on Vero was “Non-Toxic”; in the data set with L02, “Non-Toxic”; in data set [5], 1.23 µM. Further, the outcome in data set [2] was inactive. Besides, the result in data set [3] was Active. Moreover, the IC50 in the data set on Pseudomonas aeruginosa is more than 100 µM. Moreover, the log(activity) in data set [4] is -20.8.

For the molecule `CCCCC(=O)NCc1c(O)c(=O)cc(C)n1C`, the “growth inhibition (GI)” value in data set [1] is reported as “Non-Toxic”. For the same molecule, the IC50 in the data set on Pseudomonas aeruginosa was 56.9 µM.

In the case of `Cc1cc(=O)c(O)c(CNC(=O)c2ccncc2)n1C`, the “growth inhibition (GI)” value in data set [1] is “Non-Toxic”. The IC50 in the data set with Pseudomonas aeruginosa is more than 100 µM.

On to `Cc1cc(=O)c(O)c(CNC(=O)C2CC2)n1C`, for which the “growth inhibition (GI)” value in data set [1] is “Non-Toxic”. Further, the IC50 in the data set on Pseudomonas aeruginosa is more than 100 µM.

`Cc1cc(=O)c(O)c(CNC(=O)C2CCC2)n1C`: in data set [1], the “growth inhibition (GI)” value is recorded as “Non-Toxic”. In the data set with Pseudomonas aeruginosa, the half-inhibitory concentration (IC50) is 64.1 µM.

For the molecule `Cc1cc(=O)c(O)c(CNCC2CN(Cc3ccc(F)cc3)CCO2)n1C` (centres undefined), in data set [1], the “growth inhibition (GI)” value is listed as “Non-Toxic”. For the same molecule, the 50% inhibitory concentration (IC50) in the data set on Pseudomonas aeruginosa was more than 100 µM.

For the molecule `Cc1cc(=O)c(O)c(CNC(=O)c2ccccc2)n1C`, the “growth inhibition (GI)” value in data set [1] is “Non-Toxic”. The half-inhibitory concentration (IC50) in the data set with Pseudomonas aeruginosa is 41.7 µM.

Turning to `COc1ccc(CC(=O)NCc2c(O)c(=O)cc(C)n2C)cc1`, in data set [1], the “growth inhibition (GI)” value was “Non-Toxic”. Also, in the data set on Pseudomonas aeruginosa, the half-maximal inhibitory concentration (IC50) was 65.5 µM.

In the case of `Cc1ccc(S(=O)(=O)NCc2c(O)c(=O)cc(C)n2C)cc1`, in data set [1], the “growth inhibition (GI)” value is reported as “Non-Toxic”. In addition, the concentration for half-maximal inhibition (IC50) in the data set on Pseudomonas aeruginosa stood at 59.3 µM.

For `Cc1cc(=O)c(O)c(CNS(=O)(=O)c2ccc(C(C)(C)C)cc2)n1C`, the “growth inhibition (GI)” value in data set [1] was “Non-Toxic”. Further, the half-maximal inhibitory concentration (IC50) with Pseudomonas aeruginosa worked out at 51.6 µM.

Turning to `CCCC(=O)NCc1c(O)c(=O)cc(C)n1C`, the “growth inhibition (GI)” value in data set [1] is “Non-Toxic”. In addition, in the data set on Pseudomonas aeruginosa, the IC50 came out at 45.1 µM.

As for `Cc1cc(=O)c(O)c(CNC(=O)c2cccc3ccccc23)n1C`, the “growth inhibition (GI)” value in data set [1] is on record as “Non-Toxic”. In the data set with Pseudomonas aeruginosa, the concentration for half-maximal inhibition (IC50) was determined as 75.6 µM.

Regarding `COc1ccc(S(=O)(=O)NCc2c(O)c(=O)cc(C)n2C)cc1`, the “growth inhibition (GI)” value in data set [1] is reported as “Non-Toxic”. In the data set on Pseudomonas aeruginosa, the IC50 is more than 100 µM.

Turning to `Cc1cc(=O)c(O)c(CNCCCN2CCN(C)CC2)n1C`, in data set [1], the “growth inhibition (GI)” value is on record as “Non-Toxic”. Moreover, in the data set on Pseudomonas aeruginosa, the half-inhibitory concentration (IC50) was 16.9 µM.

With `CCCCCCCC(=O)NCc1c(O)c(=O)cc(C)n1C`, the “growth inhibition (GI)” value in data set [1] is “Non-Toxic”. The IC50 with Pseudomonas aeruginosa was more than 100 µM.

Regarding `Cc1cc(=O)c(O)c(CNS(=O)(=O)c2ccccc2)n1C`, the “growth inhibition (GI)” value in data set [1] is listed as “Non-Toxic”. In addition, the IC50 in the data set on Pseudomonas aeruginosa was more than 100 µM.

`Cc1cc(=O)c(O)c(CNC(C)C)n1C`: in data set [1], the “growth inhibition (GI)” value is “Non-Toxic”. The half-maximal inhibitory concentration (IC50) in the data set on Pseudomonas aeruginosa came to 24.5 µM.
